miR122 inh – miR-122 Renilla sensor signal increase in Huh7, primary screen, miR-122 inhibitor project, cell-based, single point, plate reader. Huh7 miR-122 Renilla luciferase sensor, 48 h; neutral wells = 0, positive control = 100. activation (reporter increase), % at 12.5 µM. actives 0.3% (n = 340,000). AID 602342, 2012;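 active = mean replicate activation score at least 90 and every replicate individually at or above 90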;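 note: higher luciferase means less miR-122 activity so hits act as miR-122 inhibitors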
S100A4 MyoIIA – inhibitors of S100A4-myosin IIA peptide binding, primary screen, biochemical, fluorescence polarization, TAMRA-MyoIIA peptide; Protein S100-A4 (Homo sapiens), P26447; inhibition, % at 10.7 µM; actives 0.14% (n = 360,000);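 active = mean inhibition of at least 70% across replicates, with every replicate also reaching that level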
Target sequence (P26447 whole entry, looked up): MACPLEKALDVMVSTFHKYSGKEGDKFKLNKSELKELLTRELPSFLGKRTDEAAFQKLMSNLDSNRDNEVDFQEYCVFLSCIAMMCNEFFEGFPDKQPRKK
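Compound dosing: one dose per compound; test system: human S100A4 monomer with TAMRA-labelled myosin IIA peptide; probe or stimulus: TAMRA-labelled myosin IIA heavy-chain peptide probe, 5 nM; medium: HEPES buffer with Ca2+, pH 7.2; schedule: 5 min incubation before reading; benchmarks: neutral control DMSO, positive control TFP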
FGF22 binding – binders of human FGF22 protein, primary screen, FGF22 synaptogenesis inhibitor project, biophysical, thermal shift, single point | Fibroblast growth factor 22 (Homo sapiens), Q9HCT0 | recombinant FGF22 thermal shift, SYPRO orange fluorescence; percent of sucrose octasulfate shift, DMSO zero | activity (Tm shift, normalised), % at 9.99 µM | actives 1.5% (n = 340,000) | AID 651658, 2012;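 active = mean Tm shift, scaled 0 neutral to 100 positive control, at about 1.3% or above, every replicate too, limit read from the data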
Target sequence (Q9HCT0 whole entry, looked up): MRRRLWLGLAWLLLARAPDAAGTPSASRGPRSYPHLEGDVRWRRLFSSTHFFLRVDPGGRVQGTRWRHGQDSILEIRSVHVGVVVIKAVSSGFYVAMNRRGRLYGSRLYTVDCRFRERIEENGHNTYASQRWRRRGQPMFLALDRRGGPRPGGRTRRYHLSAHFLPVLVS
E-selectin induc – E-selectin induction in HUVECs, primary screen, imaging, HUVEC, immunofluorescence imaging, single point; P16581; normalized: neutral wells 0, TNF-alpha wells 100; activation, % at 7.58 µM; actives 0.37% (n = 260,000);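 active = mean E-selectin-positive cell signal at least 10% of the positive control, reached in at least 60% of replicates, without over 20% cell loss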
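Read-out: % PE-positive cells | Test system: HUVEC | Doses: One compound dose added by pin transfer | Buffer or medium: EGM-2 over gelatin coat | Signal: Immunofluorescence imaging | Benchmarks: TNF-alpha, DMSO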
SIRT5 block – SIRT5 desuccinylase inhibitors, primary screen, biochemical, fluorescence imaging, single point, set 5. NAD-dependent protein deacylase sirtuin-5, mitochondrial (Homo sapiens), Q9NXA8. Purified SirT5, succinyl-peptide AMC, trypsin-coupled fluorescence. inhibition, % at 15 µM. actives 1.1% (n = 330,000). AID 652115, 2013; in the data active = inhibition above about 15%
Target sequence (Q9NXA8 whole entry, looked up): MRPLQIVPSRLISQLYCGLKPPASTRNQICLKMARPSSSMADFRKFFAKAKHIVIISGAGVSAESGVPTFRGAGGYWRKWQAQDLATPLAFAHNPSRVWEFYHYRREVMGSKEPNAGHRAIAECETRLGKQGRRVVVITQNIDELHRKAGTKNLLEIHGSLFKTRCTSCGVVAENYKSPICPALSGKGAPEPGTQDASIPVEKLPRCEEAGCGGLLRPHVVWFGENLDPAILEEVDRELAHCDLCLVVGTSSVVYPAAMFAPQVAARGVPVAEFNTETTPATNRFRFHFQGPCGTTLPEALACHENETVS
* marks the source's active call; other numbers are inactive results; . = not tested or not shown; [ ] = dose if it differs, or a comment. Sampled rows, rich in hits. Any-hit rate of the full collection: about 2.5%.

SMILES	miR122 inh	S100A4 MyoIIA	FGF22 binding	E-selectin induc	SIRT5 block
CC1OC(OC2CC(O)C3(CO)C4C(O)CC5(C)C(C6=CC(=O)OC6)CCC5(O)C4CCC3(O)C2)C(O)C(O)C1O (centres undefined)	-17	8	0	.	1
COC(=O)[C@H]1[C@H](CO)[C@H]2Cn3c(ccc(-c4ccc(F)cc4)c3=O)[C@@H]1N2Cc1cccnc1	.	1	0	0	-11
CC(=O)C1C(N2CC2)CC2C3CC=C4CC(O)CCC4(C)C3CCC21C (centres undefined)	28	-9	44*	0	-8
COc1ccc(C(O)(c2cncnc2)C2CC2)cc1 (centres undefined)	.	7	0	.	11
OC1/C(=C/c2ccc(Cl)cc2Cl)N2CCC1CC2 (centres undefined)	-2	-22	0	1	2
O=C1NC(=O)N(Cc2ccc(F)cc2)C(=O)/C1=C\c1ccc([N+](=O)[O-])s1	-9	-45	0	.	28*
Cc1ccc(C(=O)Nc2ccc(Cl)cc2C(=O)c2ccccc2)cc1	114*	.	.	.	.
Cc1ccc(-n2c(O)c(C=Nc3ccc(S(N)(=O)=O)cc3)c(=O)[nH]c2=O)cc1	-3	-5	43*	.	3
Cc1c(NC(NC(=O)CF)C(Cl)(Cl)Cl)c(=O)n(-c2ccccc2)n1C (centres undefined)	0	1	43*	.	0
COc1ccccc1N1C(=O)NC(=O)/C(=C/c2ccc([N+](=O)[O-])s2)C1=O	.	-43	0	4	18*
CC=Cc1ccc2n(c1=O)C[C@@H]1[C@@H](CO)[C@H](C(=O)O)[C@H]2N1S(=O)(=O)c1ccccc1F (mixture of isomers)	.	28	0	0	-2
O=P(O)(O)CN1CCNCCN(CP(=O)(O)O)CCNCC1	-4	0	43*	1	.
COc1ccc(N2C(=O)C(=O)N(c3ccc(OC)cc3)P2(=O)N(CCCl)CCCl)cc1	.	6	43*	0	.
COc1ccc(N2C(=O)NC(=O)/C(=C/c3ccc(N4CCOCC4)cc3)C2=O)cc1	.	-2	0	3	1
C[C@]12CC[C@H](O)CC1=CCC1C2CC[C@@]2(C)C1C[C@@H](O)[C@@H]2O (some centres undefined)	-3	-3	0	0	0
COc1ccc(N2C(=O)NC(=O)/C(=C/c3ccc([N+](=O)[O-])s3)C2=O)cc1	-7	-80	0	0	16*
Cc1ccc(-c2nc3ccccc3c(=O)n2-c2cccc(O)c2)cc1	2	-5	0	164*	4
CCC(=O)N1[C@@H]2c3ccc(-c4cccc(F)c4)c(=O)n3C[C@H]1[C@H](CO)[C@H]2C(=O)OC	0[16.7 µM]	2	0	0	-13
Cn1cc(C(=O)NP(=O)(N2CCOCC2)N2CCOCC2)c2ccccc21	-2	-2	44*	.	2
O=C(N/N=C/c1c(O)n(Cc2ccccc2)c(=O)[nH]c1=O)c1ccccc1O	-3	.	.	2	.
CC12CCC(=O)C=C1CCC1C2CCC2(C)C1CCC2(O)CC#N (centres undefined)	-1	2	0	.	.
COc1ccc(N2C(=O)NC(=O)/C(=C\c3ccc([N+](=O)[O-])s3)C2=O)cc1	.	-30	0	.	20*
O=C(N/N=C/c1c(O)n(CCc2ccccc2)c(=O)[nH]c1=O)c1ccccc1O	.	5	1	0	38*
O=C(/C=C/C=C/c1ccccc1)CC1(O)C(=O)Nc2ccccc21 (centres undefined)	-1	-5	43*	1	-1
COc1cccc(N2C(=O)NC(=O)/C(=C/c3ccc4c(c3)Cc3ccccc3-4)C2=O)c1	2	6	0	4	-2
SMILES	miR122 inh	S100A4 MyoIIA	FGF22 binding	E-selectin induc	SIRT5 block
CCCNC(=O)[C@H]1[C@H](CO)[C@H]2Cn3c(cccc3=O)[C@@H]1N2CCC	6[16.7 µM]	.	0	0	.
O=C(Cc1cccnc1)N1CCCCN2[C@H](CO)[C@@H](c3ccc(C#CC4CC4)cc3)[C@@H]2C1	3[16.7 µM]	-1	0	.	2
O=C(Cc1ccccn1)N1CCCCN2[C@H](CO)[C@H](c3ccc(C#Cc4ccccc4)cc3)[C@@H]2C1	-8[16.7 µM]	-4	0	0	1
COc1ccc(-c2ccc3c(c2)CN(C(=S)NCCc2ccccc2)Cc2cnnn2-3)cc1	119*	1	0	0	-4
COC(=O)[C@@H]1[C@@H](CO)[C@@H]2Cn3c(ccc(-c4ccccc4OC)c3=O)[C@H]1N2Cc1ccccc1	.	1	.	0	.
CCN(CC)Cc1c[nH]c2ccccc12	9	.	.	.	.
COc1ccc(CN2C(=O)NC(=O)/C(=C/c3ccc([N+](=O)[O-])s3)C2=O)cc1	-1	-23	0	.	41*
COC(=O)[C@@H]1[C@@H](CO)[C@@H]2Cn3c(ccc(C4=CCCCC4)c3=O)[C@H]1N2C(=O)CC1CC1	2[16.7 µM]	3	0	0	-15
OC1/C(=C/c2ccc(F)cc2)N2CCC1CC2 (centres undefined)	.	6	43*	.	-4
CC12Cc3cn[nH]c3C=C1CCC1C2CCC2(C)C1CCC2(C)O (centres undefined)	-8	-2	0	0	35*
Cn1cc(C(=O)N2CCOCC2)c2ccccc21	0	-7	.	.	-1
C[C@@H]1O[C@@H](O[C@H]2C[C@@H](O)[C@]3(CO)[C@H]4[C@H](O)C[C@]5(C)[C@@H](C6COC(=O)C6)CC[C@]5(O)[C@@H]4CC[C@]3(O)C2)[C@H](O)[C@H](O)[C@H]1O (some centres undefined)	114*	-4	0	0	-4
COc1cccc(N2C(=O)NC(=O)/C(=C/c3ccc([N+](=O)[O-])s3)C2=O)c1	-2	-135	.	0	15*
CC[n+]1c(-c2ccccc2)c2cc(N)ccc2c2ccc(N)cc21	.	130*	-1	12	-1
NS(=O)(=O)c1ccc(N=Cc2c(O)n(-c3ccccc3)c(=O)[nH]c2=O)cc1	-7	-6	0	.	0
CCC(CC)NCc1c[nH]c2ccccc12	.	-6	43*	.	-2
FC(F)(F)c1cccc(NC2=NCCS2)c1	.	3	44*	0	.
Cc1nc2ccccc2c(=O)n1-c1cccc(O)c1	-15	.	.	.	.
CCOc1ccc(N2C(=O)NC(=O)/C(=C\c3cc(OC)c(OC)cc3[N+](=O)[O-])C2=O)cc1	.	9	.	.	.

Source: PubChem
